According to ChEMBL document CHEMBL4138251, “Iodine-Promoted Aromatization of p-Menthane-Type Phytocannabinoids” (J Nat Prod, 2018):
pEC50, pIC50: −log10 of the molar value.

Assays:
[1] = target: Transient receptor potential cation channel subfamily V member 4 (Rattus norvegicus, UniProt Q9ERZ8); test: Agonist activity at recombinant rat TRPV4 expressed in HEK293 cells assessed as increase in intracellular calcium level by Fluo4-AM probe based fluorescence assay; type: cell-based
Summary of the method: (§1)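 HEK-293 cells stably expressing the channel, selected with G-418 (600 μg mL−1) and grown in MEM with 10% FBS and 2 mM glutamine at 37 °C, 5% CO2. Cells were loaded 1 h at room temperature in the dark with Fluo-4 AM (4 μM). Cells were washed and suspended in Tyrode's buffer pH 7.4, and fluorescence was read at 25 °C (ex 488/em 516 nm).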

[2] = target: T1, Transient receptor potential cation channel, subfamily V, member 3 (Rattus norvegicus, UniProt E9PU00); test: Agonist activity at recombinant rat TRPV3 expressed in HEK293 cells assessed as increase in intracellular calcium level by Fluo4-AM probe based fluorescence assay; type: cell-based; summary of the method: as §1
T1 sequence (E9PU00 whole entry): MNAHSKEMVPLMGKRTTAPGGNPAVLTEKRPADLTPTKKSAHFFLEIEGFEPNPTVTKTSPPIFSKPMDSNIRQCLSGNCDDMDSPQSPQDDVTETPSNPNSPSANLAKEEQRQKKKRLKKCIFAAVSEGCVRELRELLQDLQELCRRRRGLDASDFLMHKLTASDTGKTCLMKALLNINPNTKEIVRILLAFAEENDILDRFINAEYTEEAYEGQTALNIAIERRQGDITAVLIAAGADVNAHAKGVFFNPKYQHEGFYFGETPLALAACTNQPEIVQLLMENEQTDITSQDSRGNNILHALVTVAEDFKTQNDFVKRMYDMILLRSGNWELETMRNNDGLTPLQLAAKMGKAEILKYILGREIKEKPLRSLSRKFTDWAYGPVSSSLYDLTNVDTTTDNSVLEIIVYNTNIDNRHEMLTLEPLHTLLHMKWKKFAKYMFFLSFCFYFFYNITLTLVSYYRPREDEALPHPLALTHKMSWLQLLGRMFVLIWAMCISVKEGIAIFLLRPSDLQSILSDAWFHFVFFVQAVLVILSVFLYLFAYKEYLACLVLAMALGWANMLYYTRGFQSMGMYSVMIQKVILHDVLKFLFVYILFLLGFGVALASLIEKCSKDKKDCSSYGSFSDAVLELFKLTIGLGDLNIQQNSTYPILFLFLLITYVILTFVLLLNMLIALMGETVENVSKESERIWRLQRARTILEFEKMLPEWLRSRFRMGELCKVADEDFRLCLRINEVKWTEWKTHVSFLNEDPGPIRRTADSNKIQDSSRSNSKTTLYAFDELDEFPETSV

[3] = target: Transient receptor potential cation channel subfamily A member 1 (Rattus norvegicus, UniProt Q6RI86); test: Agonist activity at recombinant rat TRPA1 expressed in HEK293 cells assessed as increase in intracellular calcium level by Fluo4-AM probe based fluorescence assay; type: cell-based; summary of the method: as §1
Chain of Transient receptor potential cation channel subfamily A member 1 (Q6RI86 whole entry): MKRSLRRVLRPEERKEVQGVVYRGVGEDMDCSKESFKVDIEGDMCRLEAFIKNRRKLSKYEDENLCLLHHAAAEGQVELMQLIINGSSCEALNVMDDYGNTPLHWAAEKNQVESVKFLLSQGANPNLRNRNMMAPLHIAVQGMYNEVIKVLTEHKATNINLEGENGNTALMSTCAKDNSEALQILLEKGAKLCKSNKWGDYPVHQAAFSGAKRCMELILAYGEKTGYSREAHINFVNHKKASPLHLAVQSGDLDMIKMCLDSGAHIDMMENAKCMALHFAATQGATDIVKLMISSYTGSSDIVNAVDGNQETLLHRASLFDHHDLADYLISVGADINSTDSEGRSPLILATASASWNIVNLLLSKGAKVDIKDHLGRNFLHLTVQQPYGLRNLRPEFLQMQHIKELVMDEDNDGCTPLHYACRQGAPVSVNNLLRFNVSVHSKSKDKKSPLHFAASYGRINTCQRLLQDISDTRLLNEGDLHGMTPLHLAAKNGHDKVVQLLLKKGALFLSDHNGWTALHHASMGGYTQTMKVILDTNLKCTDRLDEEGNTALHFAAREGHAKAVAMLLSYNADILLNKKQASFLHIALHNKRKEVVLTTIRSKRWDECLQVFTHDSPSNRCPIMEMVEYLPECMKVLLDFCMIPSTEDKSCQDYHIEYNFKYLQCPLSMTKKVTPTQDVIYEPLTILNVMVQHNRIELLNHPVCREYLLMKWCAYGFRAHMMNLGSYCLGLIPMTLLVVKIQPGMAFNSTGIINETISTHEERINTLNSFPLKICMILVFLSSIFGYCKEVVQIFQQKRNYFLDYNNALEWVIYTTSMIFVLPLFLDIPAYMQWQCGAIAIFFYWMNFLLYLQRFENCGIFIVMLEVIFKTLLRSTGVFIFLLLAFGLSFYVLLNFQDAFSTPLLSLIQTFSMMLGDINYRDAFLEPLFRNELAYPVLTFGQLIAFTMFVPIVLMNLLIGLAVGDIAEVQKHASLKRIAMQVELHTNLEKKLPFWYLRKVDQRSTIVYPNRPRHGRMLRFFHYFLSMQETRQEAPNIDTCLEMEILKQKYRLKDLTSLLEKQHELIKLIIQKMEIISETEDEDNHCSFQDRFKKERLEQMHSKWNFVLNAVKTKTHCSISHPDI

[4] = target: Cannabinoid receptor 2 (Homo sapiens, UniProt P34972); test: Displacement of 3H-CP-55940 from recombinant full length human CB2 receptor expressed in HEK293 cell membranes after 90 mins by topcount scintillation counting analysis
Chain of Cannabinoid receptor 2 (P34972 whole entry): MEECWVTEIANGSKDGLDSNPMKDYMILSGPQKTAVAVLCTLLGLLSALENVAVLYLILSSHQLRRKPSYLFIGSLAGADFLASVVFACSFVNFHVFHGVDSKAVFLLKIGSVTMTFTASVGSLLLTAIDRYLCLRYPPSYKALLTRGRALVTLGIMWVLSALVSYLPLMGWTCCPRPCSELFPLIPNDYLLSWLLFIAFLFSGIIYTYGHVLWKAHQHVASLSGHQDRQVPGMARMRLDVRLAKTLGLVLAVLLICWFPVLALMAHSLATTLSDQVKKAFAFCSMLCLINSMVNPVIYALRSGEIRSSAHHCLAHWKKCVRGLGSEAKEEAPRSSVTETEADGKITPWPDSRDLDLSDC

[5] = target: Transient receptor potential cation channel subfamily M member 8 (Rattus norvegicus, UniProt Q8R455); test: Antagonist activity at recombinant rat TRPM8 expressed in HEK293 cells assessed as inhibition of icilin-induced intracellular calcium level incubated for 5 mins followed by agonist stimulation by Fluo4-AM probe based fluorescence assay; type: cell-based
Chain of Transient receptor potential cation channel subfamily M member 8 (Q8R455 whole entry): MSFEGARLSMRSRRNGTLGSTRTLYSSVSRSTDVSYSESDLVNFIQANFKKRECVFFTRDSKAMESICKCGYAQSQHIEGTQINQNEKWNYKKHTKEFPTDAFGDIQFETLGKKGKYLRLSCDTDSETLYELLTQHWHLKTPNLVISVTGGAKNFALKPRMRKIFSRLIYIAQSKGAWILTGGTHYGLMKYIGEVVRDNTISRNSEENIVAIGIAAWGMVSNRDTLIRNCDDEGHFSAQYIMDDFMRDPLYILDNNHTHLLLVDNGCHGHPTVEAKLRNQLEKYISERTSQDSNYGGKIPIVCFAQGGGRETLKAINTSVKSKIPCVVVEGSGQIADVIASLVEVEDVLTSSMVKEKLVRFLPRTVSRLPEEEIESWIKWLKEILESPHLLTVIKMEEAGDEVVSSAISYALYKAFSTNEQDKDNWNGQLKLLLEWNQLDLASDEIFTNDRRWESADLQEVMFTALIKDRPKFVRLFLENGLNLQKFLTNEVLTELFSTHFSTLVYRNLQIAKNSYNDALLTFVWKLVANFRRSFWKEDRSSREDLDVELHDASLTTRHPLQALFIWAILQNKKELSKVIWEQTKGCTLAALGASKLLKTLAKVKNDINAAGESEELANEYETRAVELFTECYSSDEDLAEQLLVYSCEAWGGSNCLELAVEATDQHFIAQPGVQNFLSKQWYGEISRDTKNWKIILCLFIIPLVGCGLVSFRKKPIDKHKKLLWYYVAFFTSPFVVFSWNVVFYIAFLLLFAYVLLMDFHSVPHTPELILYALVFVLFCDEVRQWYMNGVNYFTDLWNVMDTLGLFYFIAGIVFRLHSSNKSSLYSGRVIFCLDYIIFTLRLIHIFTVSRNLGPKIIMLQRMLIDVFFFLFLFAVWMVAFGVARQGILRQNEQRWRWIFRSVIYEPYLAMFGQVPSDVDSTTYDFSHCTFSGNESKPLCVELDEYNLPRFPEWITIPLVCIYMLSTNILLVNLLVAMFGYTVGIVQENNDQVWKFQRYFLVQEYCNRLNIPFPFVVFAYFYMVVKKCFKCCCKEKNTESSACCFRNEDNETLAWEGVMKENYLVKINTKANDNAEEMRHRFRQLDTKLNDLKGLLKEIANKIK
Summary of the method: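 Rat TRPM8 HEK-293 cells were loaded with Fluo-4 AM and suspended in Tyrode's buffer pH 7.4. Compound was added 5 min before icilin (0.25 μM), and [Ca2+]i was read at 22 °C on a Peltier system. IC50 for half-maximal inhibition of the agonist response was taken from sigmoidal fits.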

[6] = target: Transient receptor potential cation channel subfamily V member 1 (Homo sapiens, UniProt Q8NER1); test: Agonist activity at human TRPV1 expressed in HEK293 cells assessed as increase in intracellular calcium level by Fluo4-AM probe based fluorescence assay; type: cell-based; summary of the method: as §1
Chain of Transient receptor potential cation channel subfamily V member 1 (Q8NER1 whole entry): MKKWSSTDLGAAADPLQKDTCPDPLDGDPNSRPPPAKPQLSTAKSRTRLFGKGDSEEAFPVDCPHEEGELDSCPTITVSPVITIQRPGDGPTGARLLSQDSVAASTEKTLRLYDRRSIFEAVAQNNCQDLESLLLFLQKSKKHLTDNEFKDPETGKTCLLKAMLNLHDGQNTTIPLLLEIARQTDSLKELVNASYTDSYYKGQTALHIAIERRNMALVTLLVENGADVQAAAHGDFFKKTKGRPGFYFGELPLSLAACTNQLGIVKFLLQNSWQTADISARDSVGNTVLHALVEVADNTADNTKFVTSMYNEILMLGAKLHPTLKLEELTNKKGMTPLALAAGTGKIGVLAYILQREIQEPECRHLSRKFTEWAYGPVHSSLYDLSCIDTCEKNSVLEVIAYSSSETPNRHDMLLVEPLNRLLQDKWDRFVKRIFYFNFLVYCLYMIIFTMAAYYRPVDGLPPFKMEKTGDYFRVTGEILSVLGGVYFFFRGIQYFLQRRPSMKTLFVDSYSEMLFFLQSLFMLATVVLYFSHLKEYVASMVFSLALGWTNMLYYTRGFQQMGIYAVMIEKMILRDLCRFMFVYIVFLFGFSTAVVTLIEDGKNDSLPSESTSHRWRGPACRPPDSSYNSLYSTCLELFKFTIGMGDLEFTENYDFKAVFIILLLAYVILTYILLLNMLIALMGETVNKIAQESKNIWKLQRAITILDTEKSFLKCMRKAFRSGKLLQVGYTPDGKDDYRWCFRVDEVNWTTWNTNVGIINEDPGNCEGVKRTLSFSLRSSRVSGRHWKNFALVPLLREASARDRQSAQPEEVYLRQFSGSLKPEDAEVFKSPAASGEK

[7] = target: T2, Transient receptor potential cation channel subfamily V member 2 (Rattus norvegicus, UniProt Q9WUD2); test: Agonist activity at recombinant rat TRPV2 expressed in HEK293 cells assessed as increase in intracellular calcium level by Fluo4-AM probe based fluorescence assay; type: cell-based; summary of the method: as §1
T2 sequence (Q9WUD2 whole entry): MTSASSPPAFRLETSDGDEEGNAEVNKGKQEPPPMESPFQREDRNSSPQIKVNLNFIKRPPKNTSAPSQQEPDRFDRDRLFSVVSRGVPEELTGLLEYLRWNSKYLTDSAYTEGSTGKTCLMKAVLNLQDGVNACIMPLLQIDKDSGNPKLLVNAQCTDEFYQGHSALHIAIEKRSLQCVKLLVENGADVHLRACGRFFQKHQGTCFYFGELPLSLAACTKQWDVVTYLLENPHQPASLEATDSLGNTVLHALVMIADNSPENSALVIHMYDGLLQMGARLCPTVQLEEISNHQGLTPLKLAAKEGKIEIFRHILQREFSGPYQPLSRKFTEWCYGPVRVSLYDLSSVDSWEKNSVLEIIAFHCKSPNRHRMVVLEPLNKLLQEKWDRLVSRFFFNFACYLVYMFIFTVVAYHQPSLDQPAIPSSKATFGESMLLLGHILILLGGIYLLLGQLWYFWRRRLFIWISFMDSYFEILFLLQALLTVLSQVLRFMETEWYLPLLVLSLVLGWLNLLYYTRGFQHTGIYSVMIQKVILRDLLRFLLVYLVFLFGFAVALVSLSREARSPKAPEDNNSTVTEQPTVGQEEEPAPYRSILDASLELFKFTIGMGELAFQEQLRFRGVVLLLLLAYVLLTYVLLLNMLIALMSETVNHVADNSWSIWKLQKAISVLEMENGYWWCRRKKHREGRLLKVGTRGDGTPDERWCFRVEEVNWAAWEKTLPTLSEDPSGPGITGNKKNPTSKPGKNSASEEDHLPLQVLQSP

[8] = target: Cannabinoid receptor 1 (Homo sapiens, UniProt P21554); test: Displacement of 3H-CP-55940 from recombinant full length human CB1 receptor expressed in HEK293 cell membranes after 90 mins by topcount scintillation counting analysis
Chain of Cannabinoid receptor 1 (P21554 whole entry): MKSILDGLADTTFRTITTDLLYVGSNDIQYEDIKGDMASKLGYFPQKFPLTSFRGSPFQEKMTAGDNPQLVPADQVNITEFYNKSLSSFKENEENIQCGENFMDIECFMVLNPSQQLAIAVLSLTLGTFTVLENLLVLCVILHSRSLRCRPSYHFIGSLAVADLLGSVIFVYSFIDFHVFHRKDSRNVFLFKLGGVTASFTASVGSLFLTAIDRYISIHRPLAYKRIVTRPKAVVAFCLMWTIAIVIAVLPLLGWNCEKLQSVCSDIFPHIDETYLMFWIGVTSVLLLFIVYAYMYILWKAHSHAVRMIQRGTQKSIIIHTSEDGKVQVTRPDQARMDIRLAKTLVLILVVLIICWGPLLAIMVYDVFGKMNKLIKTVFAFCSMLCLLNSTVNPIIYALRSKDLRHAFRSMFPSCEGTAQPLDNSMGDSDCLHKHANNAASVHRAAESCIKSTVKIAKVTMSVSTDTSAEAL

Chain of Transient receptor potential cation channel subfamily V member 4 (Q9ERZ8 whole entry): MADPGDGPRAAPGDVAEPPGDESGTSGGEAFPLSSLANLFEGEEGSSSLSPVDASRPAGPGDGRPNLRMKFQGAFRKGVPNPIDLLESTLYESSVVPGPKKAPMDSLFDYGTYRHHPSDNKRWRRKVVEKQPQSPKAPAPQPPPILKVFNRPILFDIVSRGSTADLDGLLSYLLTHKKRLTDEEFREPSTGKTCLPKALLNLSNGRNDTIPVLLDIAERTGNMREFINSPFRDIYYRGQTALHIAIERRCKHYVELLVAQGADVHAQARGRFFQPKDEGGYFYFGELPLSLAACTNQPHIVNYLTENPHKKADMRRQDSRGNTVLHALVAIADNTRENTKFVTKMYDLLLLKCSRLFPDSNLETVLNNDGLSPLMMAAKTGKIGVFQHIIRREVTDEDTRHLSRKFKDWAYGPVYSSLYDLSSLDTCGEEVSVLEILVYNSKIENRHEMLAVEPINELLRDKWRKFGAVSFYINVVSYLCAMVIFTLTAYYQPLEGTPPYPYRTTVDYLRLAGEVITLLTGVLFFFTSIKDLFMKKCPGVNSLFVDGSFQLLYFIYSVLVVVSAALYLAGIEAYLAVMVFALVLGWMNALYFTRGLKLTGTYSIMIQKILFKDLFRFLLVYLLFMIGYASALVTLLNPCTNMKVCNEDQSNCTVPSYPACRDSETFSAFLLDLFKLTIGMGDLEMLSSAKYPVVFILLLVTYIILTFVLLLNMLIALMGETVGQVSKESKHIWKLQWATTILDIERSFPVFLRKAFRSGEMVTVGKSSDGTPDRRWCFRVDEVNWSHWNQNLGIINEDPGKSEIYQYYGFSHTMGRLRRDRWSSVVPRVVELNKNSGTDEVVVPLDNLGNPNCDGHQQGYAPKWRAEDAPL

| SMILES | pEC50 [1] | pEC50 [2] | pEC50 [3] | pEC50 [4] | pIC50 [5] | pEC50 [6] | pEC50 [7] | pEC50 [8] |
| --- | --- | --- | --- | --- | --- | --- | --- | --- |
| CCCc1cc(O)c2c(c1)OC(C)(C)c1ccc(C)cc1-2 | 5.14 | 5.46 | 6.70 | 5.32 | 6.30 | 5.18 | 5.51 | 6.25 |
| CCCCCc1cc(O)c2c(c1)OC(C)(C)c1ccc(C)cc1-2 [CANNABINOL] | 4.79 | 5.28 | 6.74 | 7.14 | 6.68 | 5.21 | 4.72 | 7.12 |
